From ChEMBL document CHEMBL1137677, “Synthesis, pharmacological screening, quantum chemical and in vitro permeability studies of N-Mannich bases of benzimidazoles through bovine cornea” (Eur J Med Chem, 2009)

How the values were obtained:
[1] = Apparent permeability across bovine cornea assessed as lag time of permeation by UV-visible spectrophotometer; type: ADME, tissue-based, Bos taurus; conditions: cattle
Summary of the method: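 Fresh bovine cornea, taken within 1 h of sacrifice with lens and iris removed, was mounted in a side-by-side perfusion cell. Donor held 7 mL of drug in 0.01 M methanolic phosphate buffer, pH 7. Receptor was sampled 1 mL every 15 min for 3 h and replaced with buffer pre-equilibrated at 37 °C. Drug was quantified by UV-vis absorbance. Lag time is the time to reach a steady concentration gradient across the membrane.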

[2] = test system: Rattus norvegicus; experiment: Antiinflammatory activity in Wistar albino rat assessed as reduction in formalin-induced paw edema volume at 50 mg/kg, po administered 30 mins prior to formalin challenge measured after 90 mins by plethysmography; type: functional; design: scale not given: the % may be the effect or the level left
Summary of the method: (§1)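 Standard-drug arm, given orally to Wistar albino rats 30 min before subplantar formalin (0.1 mL of 1% w/v). Paw volumes were measured by plethysmography at 30, 60, 90 and 120 min post-formalin and expressed as % reduction of edema.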

[3] = test system: Rattus norvegicus; experiment: Antiinflammatory activity in Wistar albino rat assessed as reduction in formalin-induced paw edema volume at 50 mg/kg, po administered 30 mins prior to formalin challenge measured after 30 mins by plethysmography; type: functional; design: scale not given: the % may be the effect or the level left; summary of the method: as §1
[4] = test system: Rattus norvegicus; experiment: Antiinflammatory activity in Wistar albino rat assessed as reduction in formalin-induced paw edema volume at 50 mg/kg, po administered 30 mins prior to formalin challenge measured after 120 mins by plethysmography; type: functional; design: scale not given: the % may be the effect or the level left; summary of the method: as §1
[5] = test system: Rattus norvegicus; experiment: Antiinflammatory activity in Wistar albino rat assessed as reduction in formalin-induced paw edema volume at 50 mg/kg, po administered 30 mins prior to formalin challenge measured after 60 mins by plethysmography; type: functional; design: scale not given: the % may be the effect or the level left; summary of the method: as §1
[6] = test system: Rattus norvegicus; experiment: Antiinflammatory activity in Wistar albino rat assessed as reduction in formalin-induced paw edema volume at 200 mg/kg, po administered 30 mins prior to formalin challenge measured after 60 mins by plethysmography; type: functional; design: scale not given: the % may be the effect or the level left
Summary of the method: (§2)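 Wistar albino rats received the compound orally as a suspension in 1% carboxymethyl cellulose, 30 min before subplantar formalin (0.1 mL of 1% w/v). Paw volume was read by plethysmography at 30, 60, 90 and 120 min after formalin and expressed as % reduction of edema. Significance was tested by Student's t-test.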

[7] = test system: Rattus norvegicus; experiment: Antiinflammatory activity in Wistar albino rat assessed as reduction in formalin-induced paw edema volume at 200 mg/kg, po administered 30 mins prior to formalin challenge measured after 120 mins by plethysmography; type: functional; design: scale not given: the % may be the effect or the level left; summary of the method: as §2
[8] = Acute toxicity in po dosed Wistar albino mouse assessed as mortality after 24 hrs by Karber's arithmetical method; type: organism-based; conditions: in vivo
Summary of the method: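 Wistar albino mice of either sex, six per group; compounds given orally by gavage as suspension in 1% carboxymethyl cellulose at 100, 200, 400, 800 or 1000 mg/kg. Mortality recorded over 24 h; LD50 calculated by Karber's arithmetical method.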

[9] = test system: Rattus norvegicus; experiment: Antiinflammatory activity in Wistar albino rat assessed as reduction in formalin-induced paw edema volume at 200 mg/kg, po administered 30 mins prior to formalin challenge measured after 90 mins by plethysmography; type: functional; design: scale not given: the % may be the effect or the level left; summary of the method: as §2
[10] = test system: Mus musculus; experiment: Analgesic activity in Wistar albino mouse assessed as protection against acetic acid-induced writhing at 100 mg/kg, po administered 30 mins prior to acetic acid challenge measured after 30 mins; type: functional
Summary of the method: (§3)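 Wistar albino mice of either sex were dosed orally by gavage with a suspension in 1% carboxymethyl cellulose, 30 min before the writhing agent (0.6% v/v aqueous acetic acid, 1 mL/100 g). Writhings were counted over 30 min and expressed as percentage protection. Significance was tested by Student's t-test.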

[11] = test system: Mus musculus; experiment: Analgesic activity in Wistar albino mouse assessed as protection against acetic acid-induced writhing at 200 mg/kg, po administered 30 mins prior to acetic acid challenge measured after 30 mins; type: functional; summary of the method: as §3
[12] = test system: Rattus norvegicus; experiment: Antiinflammatory activity in Wistar albino rat assessed as reduction in formalin-induced paw edema volume at 200 mg/kg, po administered 30 mins prior to formalin challenge measured after 30 mins by plethysmography; type: functional; design: scale not given: the % may be the effect or the level left; summary of the method: as §2
[13] = test system: Mus musculus; experiment: Analgesic activity in Wistar albino mouse assessed as protection against acetic acid-induced writhing at 40 mg/kg, po administered 30 mins prior to acetic acid challenge measured after 30 mins; type: functional; summary of the method: as §3
[14] = test system: Rattus norvegicus; experiment: Antiinflammatory activity in Wistar albino rat assessed as reduction in formalin-induced paw edema volume at 40 mg/kg, po administered 30 mins prior to formalin challenge measured after 90 mins by plethysmography; type: functional; design: scale not given: the % may be the effect or the level left; summary of the method: as §2
[15] = test system: Rattus norvegicus; experiment: Antiinflammatory activity in Wistar albino rat assessed as reduction in formalin-induced paw edema volume at 40 mg/kg, po administered 30 mins prior to formalin challenge measured after 60 mins by plethysmography; type: functional; design: scale not given: the % may be the effect or the level left; summary of the method: as §2
[16] = test system: Mus musculus; experiment: Analgesic activity in Wistar albino mouse assessed as protection against acetic acid-induced writhing at 20 mg/kg, po administered 30 mins prior to acetic acid challenge measured after 30 mins; type: functional; summary of the method: as §3
[17] = test system: Rattus norvegicus; experiment: Antiinflammatory activity in Wistar albino rat assessed as reduction in formalin-induced paw edema volume at 40 mg/kg, po administered 30 mins prior to formalin challenge measured after 120 mins by plethysmography; type: functional; design: scale not given: the % may be the effect or the level left; summary of the method: as §2
[18] = test system: Rattus norvegicus; experiment: Antiinflammatory activity in Wistar albino rat assessed as reduction in formalin-induced paw edema volume at 40 mg/kg, po administered 30 mins prior to formalin challenge measured after 30 mins by plethysmography; type: functional; design: scale not given: the % may be the effect or the level left; summary of the method: as §2

Compound	Tlag [1] [min]	LD50 at 24 h [8] [mg/kg]	Activity [10] [%]	Activity [13] [%]	Activity [14] [%]	Activity [15] [%]	Activity [16] [%]	Activity [17] [%]	Activity [18] [%]	also measured
Cc1nc2ccccc2[nH]1	11.68									
O=C(O)Cc1ccccc1Nc1c(Cl)cccc1Cl [DICLOFENAC]	3.36									Activity [2]: 64%; Activity [3]: 48%; Activity [4]: 65%; Activity [5]: 65%
CN(C)Cn1cnc2ccccc21	15.31	> 1000	25.87							Activity [6]: 51%; Activity [7]: 53%; Activity [9]: 64%; Activity [11]: 31.4%; Activity [12]: 48%
C(=C\c1nc2ccccc2[nH]1)/c1ccccc1	9.57									
C(=C\c1nc2ccccc2n1CN1CCCCC1)/c1ccccc1	4.51	180		43.8	59	56	29.56	62	48	
c1ccc2[nH]cnc2c1 [BENZIMIDAZOLE]	18.81									
CCN(CC)Cn1c(/C=C/c2ccccc2)nc2ccccc21	4.9	175		47.49	51	50	32.2	56	20	
CC(=O)Nc1ccc(O)cc1 [ACETAMINOPHEN]	1.55		47.76							
CCN(CC)Cn1cnc2ccccc21	16.79	> 1000	11.35							Activity [6]: 59%; Activity [7]: 61%; Activity [9]: 63%; Activity [11]: 43.8%; Activity [12]: 28%
C(=C\c1nc2ccccc2n1CN1CCOCC1)/c1ccccc1	7.33	200		27.45	74	59	20.58	70	52	
